Bioassay records from PubChem.
Compounds with a hit are over-represented: about 3.4% of the library has one in this group of screens.
Cl transport mod = KCC2 cotransporter modulators, thallium flux, primary screen, cell-based, HEK293 KCC2, FluoZin-2 fluorescence, MLSMR | KCC2 cells, thallium flux FluoZin-2 fluorescence | B-score of Tl+ flux slope (higher = more flux/activation; lower = inhibition) at 10 µM | hit rate 2.2% among 190,000 | AID 1456, 2008;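 active means thallium flux slope and its plate-corrected score both differing from the plate sample mean at a set confidence after two filtering rounds, in either direction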;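 further: slope of fluorescence scaled to starting intensity during 10 to 20 s after thallium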
Mdm2 ligase inh = MDM2-luciferase reporter signal enhancers, primary screen, MDM2 E3 ligase inhibitor project, cell-based, luminescence, 1536-well | cell-based MDM2 ubiquitination luciferase reporter, 2 h; 0 = plate control, 100 = twice control, blank-subtracted | signal enhancement, % at 5 µM | hit rate 0.11% among 210,000 | AID 1230, 2008;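 active means signal enhancement of 30% or more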;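 further: luminescence tracks abundance of the self-degrading MDM2-luciferase fusion protein; higher signal means inhibition of MDM2 E3 ligase activity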
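Test system: mammalian cells stably expressing self-ubiquitinating, self-degrading MDM2 E3–luciferase fusion; Amount: 2000 cells in each well; Medium: DMEM; Schedule: 4 h settle plus 2 h compound, 37 °C; Technique: SteadyLite luciferase luminescence after 15 min room-temperature reagent incubation; Benchmarks: plate control and blank wells.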
Redox H2O2 prof = compounds producing H2O2 with reducing agent – biochemical, NIH compound library profiling, artefact control for MLSCN library redox annotation, primary screen. activation, % at 10 µM. AID 878, 2007. hit rate 0.03% among 200,000. DTT-dependent redox cycling H2O2, phenol red/HRP absorbance; 100% = 100 µM peroxide control, 0% = buffer;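 active means activation of at least 50% relative to the plate's high and low controls in the primary single-dose screen; inactive means activation below 50%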;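 further: compound incubated with DTT at 0.8 mM final as the reducing agent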
PKD1 inh = inhibitors of human PKD1 kinase, biochemical, fluorescence polarization. inhibition, % (no concentration beside the values). PKD1 kinase fluorescence polarization assay. hit rate 0.056% among 200,000. Serine/threonine-protein kinase D1 (Homo sapiens), Q15139; in the data active means inhibition above about 50%
p97 inhibitor = inhibitors of human p97 ATPase, primary screen, biochemical; Transitional endoplasmic reticulum ATPase (Homo sapiens), P55072; recombinant p97 ATPase, Kinase-Glo ATP luminescence, 3 h; inhibition, % at 8 µM; hit rate 0.42% among 220,000; AID 1481, 2009; in the data active means inhibition above about 15%;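 further: 0% = DMSO vehicle and 100% = wells lacking enzyme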
ROMK mod = ROMK potassium channel modulators, primary screen, cell-based, thallium flux, MLSMR library. B-score at 10 µM. hit rate 2% among 130,000. AID 1918, 2009. Tet-inducible ROMK, thallium flux fluorescence; actives lie on both sides;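 active means signal ratio slope over the read window, or its plate-corrected B-score, at least 3 SD from the plate mean, either direction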;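 further: B-score of the F/F0 ratio slope over 7 to 12 s after thallium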
Target sequence (P48048 whole entry, looked up): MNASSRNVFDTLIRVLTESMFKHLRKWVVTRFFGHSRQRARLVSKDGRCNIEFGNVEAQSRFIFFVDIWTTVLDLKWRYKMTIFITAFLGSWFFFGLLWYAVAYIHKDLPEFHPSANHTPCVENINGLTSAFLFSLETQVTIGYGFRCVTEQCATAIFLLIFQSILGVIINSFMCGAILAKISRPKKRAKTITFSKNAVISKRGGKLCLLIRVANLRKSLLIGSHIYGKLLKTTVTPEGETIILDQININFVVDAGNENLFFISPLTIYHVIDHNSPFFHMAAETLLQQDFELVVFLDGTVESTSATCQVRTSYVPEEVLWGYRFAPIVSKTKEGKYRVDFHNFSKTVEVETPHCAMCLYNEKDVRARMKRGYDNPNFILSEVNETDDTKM
ROMK hit retest = ROMK channel modulator hit retest, confirmation, cell-based, thallium flux, duplicate, resupplied hits; fluorescence ratio; hits give low values; shares compounds with ROMK mod; AID 1917, 2009; normalized thallium flux (F/F0 slope) at 10 µM; hit rate 54% among 3,000;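 active means Flux at 10 µM at least 3 SD below or above vehicle control mean in one or both replicates; inconclusive means no clear call, values can overlap the other calls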
An asterisk follows results filed as active; i = inactive; ? = inconclusive; . = no result shown.

SMILES	Cl transport mod	Mdm2 ligase inh	Redox H2O2 prof	PKD1 inh	p97 inhibitor	ROMK mod	ROMK hit retest
O=C(NCCCNC(=O)c1cccs1)c1cccs1	.	-9.2	-0.9	3.7	4.1	.	.
Cc1c(-c2ccc(F)cc2)[n+](=O)c(-c2ccc(F)cc2)c(C)n1[O-]	0.0557	-15.4	0.2	1.3	3.7	0.469	.
CCOC(=O)Nc1ccc(S(=O)(=O)Nc2nc(C)cc(C)n2)cc1	.	-9.7	0.3	-1.4	5.3	2.42*	0.0802
O=C(NCCCN1CCCC1=O)c1cccs1	2.38	-11.1	-0.5	-16.7	4.7	.	0.0746
COC(=O)C1=C(C(=O)OC)[C@@H]2N(C)c3ccccc3[C@@]23C[C@@H](C(=O)OC)N(C(=O)C2CCC2)C3=N1	-0.342	19.4	.	.	.	.	.
O=C(CNc1ccc(Cl)cc1)c1ccc(Br)cc1	-0.0839	-3.8	0.4	6.4	1.1	2.69*	0.086
CCn1c(C(=O)OC)cc2c1ccn2-c1ccc(F)cc1	0.456	-19.1	2.1	-4.1	0.1	0.221	.
O=C(NCc1cccnc1)/C(=C/c1ccc(-c2cccc(C(F)(F)F)c2)o1)NC(=O)c1ccccc1	-3.32	-5.8	0.2	1.7	3.8	-5.05*	0.0541*
COC(=O)Cc1ccc(NC(=S)NC2CC2)cc1	-0.389	-4.8	.	.	2.4	.	.
O=S(=O)(c1c(F)cccc1F)N1CCN(C(=S)NCc2ccc3c(c2)OCO3)CC1	-0.673	-10.0	0.0	0.0	9.8	2.09	.
CC(=O)Oc1ccccc1C1OC(=O)c2ccccc2N1C(C)=O (stereo not given)	.	3.6	0.9	-3.9	-3.6	0.912	0.0867
CC(=O)Nc1ccc(SCC(=O)c2c(N)n(Cc3ccccc3)c(=O)n(C)c2=O)cc1	-3.05	-11.1	.	.	4.6	0.453	.
Cc1ccc(C)c(NC(=O)C(Sc2cccc[n+]2[O-])c2ccccc2)c1 (stereo not given)	1.21	6.5	0.3	-8.6	-1.3	-0.131	.
Cc1nn(C)cc1CN1CCCC(C(=O)c2ccc(-c3ccccc3)cc2)C1 (stereo not given)	-1.28	-9.1	-0.8	-2.8	-2.5	-0.459	.
CN1C(=O)C2(OCC(COc3ccc(Cl)cc3)O2)c2ccccc21 (stereo not given)	0.496	16.8	-0.4	5.5	-5.4	.	0.0781
Cc1ccc(CC(=O)NC(C)CCc2ccccc2)cc1 (stereo not given)	-2.65	-0.2	2.2	-8.6	-1.0	.	.
COc1ccccc1NC(=O)CCSc1nnnn1C	0.136	4.9	0.2	-5.6	-1.9	.	0.0744
CCCN(C(=O)CSc1nnnn1C)C1CCS(=O)(=O)C1 (stereo not given)	-0.336	-0.6	-0.2	0.1	3.0	-0.137	0.0796
O=C(Nc1nc2n(n1)C(c1ccccc1)C=C(c1ccccc1)N2)c1ccco1 (stereo not given)	-1.1	-11.4	-2.9	10.1	-3.9	.	0.0655*
CCOc1ccc(C(=O)NC(=S)Nc2cccc(S(=O)(=O)NC3=NCCC3)c2)cc1	-1.18	-11.5	-0.3	6.1	-3.6	5.68*	0.0956
O=C(NCc1nnc2c3ccccc3c(-c3ccccc3)nn12)c1ccc(Cl)cc1	-1.23	-8.3	-0.3	4.0	4.2	.	0.0725
COc1cccc2sc(Nc3nc(-c4cc5ccccc5oc4=O)cs3)nc12	0.595	-6.2	0.4	18.9	6.8	.	.
O=C(Nc1sc2c(c1C(=O)c1ccccc1)CCCC2)c1cccnc1	-0.466	-7.0	0.0	-3.5	4.7	-3.72*	0.0675*
CN1c2ccccc2Oc2nnc(Cl)cc21	0.143	-12.0	-1.8	1.4	3.0	-0.154	.
O=c1[nH]c(SCc2nc3c(cnn3-c3ccccc3)c(=O)[nH]2)nc2ccccc12	1.08	4.6	-7.2	-6.7	5.9	-0.421	.
SMILES	Cl transport mod	Mdm2 ligase inh	Redox H2O2 prof	PKD1 inh	p97 inhibitor	ROMK mod	ROMK hit retest
COc1ccc(C(=O)CSc2nnc(Cc3ccccc3)o2)cc1	-2.85	-8.9	-1.4	-9.7	-2.6	.	.
COc1ccc(-c2nc(-c3ccc(NC(=O)c4ccncc4)cc3)no2)cc1OC	-0.377	-18.4	-0.7	-14.7	-9.9	.	0.0786
O=C1/C(=C/c2ccc(O)cc2)SC(=S)N1Cc1cccnc1	0.899	5.4	-0.1	0.6	3.3	-0.0626	.
Cc1ccc(S(=O)(=O)N2CCC(C(=O)NCCCOC(C)C)CC2)cc1	.	-13.7	2.5	-3.7	-3.8	.	.
CCSc1n[nH]c2nc3c(c(=O)n12)C1(CCCCC1)Cc1ccccc1-3	-1.29	-18.7	.	.	2.9	.	.
CC(=O)n1cc([C@H]2C=C(C(=O)NCc3ccccc3)O[C@@H](OCCCCO)C2)c2ccccc21	-1.51	.	-0.6	7.2	5.8	.	.
COc1ccc2cc(C(=O)N/N=C/c3sc4ccccc4c3O)ccc2c1	i	-8.1	-0.1	-22.9	4.9	-2.81*	0.0484*
O=C(CNc1ccc(Br)cc1)c1ccc(O)cc1	0.354	-0.8	-1.2	-2.6	-3.1	-0.0323	.
O=C1C=CC(=O)C(C2=C3C(=O)N(CCc4ccccc4)CC(=O)N3CCC2)=C1	-0.397	4.6	-0.4	1.9	7.9	-2.96*	0.051*
Brc1ccc(N=C/C=C/C=C/Nc2ccc(Br)cc2)cc1	2.62	-16.4	2.5	-4.6	4.7	.	?
Cc1cc(C)nc(SCC(=O)N/N=C/c2cc(C)n(-c3ccccc3C)c2C)n1	-1.31	11.3	-0.2	-1.6	-0.7	6.64*	0.117*
O=C1c2ccccc2C(=O)N1CCSc1nc2ccccc2c(=O)n1CCCN1CCOCC1	-0.636	-22.8	-0.4	-12.9	2.3	-0.153	.
CN(C)C(/C=C/Nc1ccc(Br)cc1)=C(C#N)C#N	1.41	-10.6	-0.9	5.4	5.6	.	.
CCCCCc1ccc(OCCCC[n+]2ccccc2)c(CCCCC)c1	-0.0952	-13.2	-0.3	-1.4	-2.2	-4.92*	0.0552*
Cc1ccc(Nc2nnns2)cc1C	0.317	9.0	0.4	-9.2	4.2	-2.99*	?
CCn1c(=O)c(=O)[nH]c2cc(C(=O)NC3CCCc4ccccc43)ccc21 (stereo not given)	-2.32	-10.5	-1.6	-1.1	4.9	3.22*	0.0832
O=C(CCl)N(c1ccc(Cl)cc1)c1c[nH]c2ccccc12	-1.51	-10.1	-0.9	3.5	4.3	-2.22	0.0557*
